Target: full-length Pin1 (Pin1FL) (Homo sapiens, UniProt Q13526)
Test: NMR 15N-1H HSQC titration, binding to full-length Pin1
Summary of the method: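 15N-labeled Pin1FL and Pin1WW were expressed separately in M9 medium with 15NH4Cl, induced with 1 mM IPTG at OD600 0.5 for 4 h, and purified by Ni affinity and gel filtration (20 mM HEPES pH 7.5, 50 mM NaCl, 5 mM EDTA; Pin1FL with 1 mM TCEP). Unlabeled phosphopeptides (dialyzed into matching buffer) were titrated at 0–637 µM into 100 µM protein. 1H-15N HSQC spectra were recorded at 25 °C and 600 MHz. Apparent KD was fitted from chemical shift changes, with 15N weighted 0.17.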

Chain of full-length Pin1 (Pin1FL) (Q13526 whole entry): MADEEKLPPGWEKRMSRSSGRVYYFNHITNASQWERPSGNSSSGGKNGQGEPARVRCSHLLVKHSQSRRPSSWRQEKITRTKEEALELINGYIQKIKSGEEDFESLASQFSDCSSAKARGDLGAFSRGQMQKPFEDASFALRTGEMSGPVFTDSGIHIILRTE

## KVAKpSPKKAKAW [H1.5]
Pin1FL and Pin1WW, in words
  interaction strength with Pin1 among H1 peptides: fairly low affinity
Compared with Pin1WW
  apparent affinity for full-length Pin1 relative to WW domain: decrease
